These results are taken from ChEMBL document CHEMBL3228026, “Inhibition of gastric acid secretion by 1,8-naphthyridin-2(1H)-ones” (J Med Chem, 1979).

Active and inactive are the calls of the source.

In general, EC50 refers to the concentration at which the effect is half-maximal. In general, inhibition in vivo refers to the relative decrease from the control value, in per cent. One may read the inhibition as the percentage by which the read-out fell short of the control.

Assay [1] has as its target Histamine H2 receptor (Rattus norvegicus, UniProt P25102). Kind of assay: Antagonist activity at histamine H2 receptor in Charles River rat assessed as inhibition of histamine-mediated electrically stimulated uterine contraction. In outline:
(§1)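 Uteri taken from female rats (150–200 g) primed with diethylstilbesterol (0.16 mg/rat) 16–20 h before sacrifice. Single horns were held in McEwen's solution at 34 °C under 95% O2–5% CO2. They were stimulated electrically every 50 s for 10 s with maximal current and 60 Hz trains of 1-ms pulses, and the block of the histamine response was scored. Footnote cutoff: under 30% reduction with test compound at 20 µg/mL.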

Assay [2] concerns Canis familiaris. Description: Antisecretory activity in Beagle dog assessed as inhibition of gastrin tetrapeptide-stimulated gastric acid secretion at 20 mg/kg, po administered 1 hr prior to gastrin tetrapeptide challenge measured every 30 mins for 90 mins relative to placebo control. Conditions: Canis lupus familiaris, Stomach. It is filed as functional. In outline:
(§2)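 Conscious female beagles (7–10 kg) with a chronic gastric fistula received compound through the gastric cannula, called oral. Gastric output was collected over three 30-min periods (90 min) after the stimulant. Titratable acid in an aliquot was titrated to pH 7 with 0.01 N NaOH using a glass-calomel electrode. The value is the maximal % drop in acid concentration against a placebo trial in the same dog, with SE where more than two animals.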

In assay [3] the test system is Canis familiaris. Description: Antisecretory activity in Beagle dog assessed as inhibition of histamine-stimulated gastric acid secretion at 40 mg/kg, po administered 1 hr prior to histamine challenge measured every 30 mins for 90 mins relative to placebo control. It is filed as functional, organism-based. On the set-up: dose 40 mg/kg. Conditions: Canis lupus familiaris, Stomach. Put shortly: as §2

Assay [4] addresses Histamine H2 receptor (Cavia porcellus) (UniProt P47747). Kind of assay: Antagonist activity at histamine H2 receptor in Hartley guinea pig atrium assessed as ratio of histamine concentration required in control to that required in presence of compound to increase atrium rate by 50 beats/min at 10 ug/mL. Conditions: Cardiac atrium. In outline:
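Spontaneously beating Hartley guinea pig atria were dissected free of other myocardium and held in McEwen's solution on a transducer. Rate was counted from the tracing. Histamine was given at increasing concentrations (0.05–3.2 µg/mL) with placebo or with inhibitor at 10 µg/mL. The value is the ratio of histamine concentration needed to raise rate by 50 beats/min in the placebo trial to that needed with compound.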

In assay [5] the target is Histamine H2 receptor (Rattus norvegicus) (UniProt P25102). Description: Antagonist activity at histamine H2 receptor in Charles River rat assessed as inhibition of histamine-mediated electrically stimulated uterine contraction at 20 ug/mL relative to histamine-treated placebo. Put shortly:
as §1

For assay [6], the system named is Canis familiaris. Description: Antisecretory activity in Beagle dog assessed as inhibition of gastrin tetrapeptide-stimulated gastric acid secretion at 40 mg/kg, po administered 1 hr prior to gastrin tetrapeptide challenge measured every 30 mins for 90 mins relative to placebo control. It is filed as functional, organism-based. Further details: dose 40 mg/kg. Conditions: Canis lupus familiaris, Stomach. In outline:
as §2

In assay [7] the test system is Canis familiaris. Description: Antisecretory activity in Beagle dog assessed as inhibition of histamine-stimulated gastric acid secretion at 20 mg/kg, po administered 1 hr prior to histamine challenge measured every 30 mins for 90 mins relative to placebo control. It is filed as functional. Conditions: Canis lupus familiaris, Stomach. Put shortly: as §2

Histamine H2 receptor, sequence (P25102 whole entry): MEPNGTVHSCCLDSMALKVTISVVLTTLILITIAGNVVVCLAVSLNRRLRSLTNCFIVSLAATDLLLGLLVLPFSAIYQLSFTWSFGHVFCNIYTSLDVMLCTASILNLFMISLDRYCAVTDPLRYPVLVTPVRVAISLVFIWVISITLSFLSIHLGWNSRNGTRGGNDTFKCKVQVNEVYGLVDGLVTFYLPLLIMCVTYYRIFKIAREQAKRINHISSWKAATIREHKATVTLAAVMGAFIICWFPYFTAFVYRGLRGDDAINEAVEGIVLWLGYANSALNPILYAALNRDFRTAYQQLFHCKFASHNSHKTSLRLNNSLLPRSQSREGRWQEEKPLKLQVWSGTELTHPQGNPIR
Histamine H2 receptor (Rattus norvegicus), sequence (P25102 whole entry): as above
Histamine H2 receptor (Cavia porcellus), sequence (P47747 whole entry): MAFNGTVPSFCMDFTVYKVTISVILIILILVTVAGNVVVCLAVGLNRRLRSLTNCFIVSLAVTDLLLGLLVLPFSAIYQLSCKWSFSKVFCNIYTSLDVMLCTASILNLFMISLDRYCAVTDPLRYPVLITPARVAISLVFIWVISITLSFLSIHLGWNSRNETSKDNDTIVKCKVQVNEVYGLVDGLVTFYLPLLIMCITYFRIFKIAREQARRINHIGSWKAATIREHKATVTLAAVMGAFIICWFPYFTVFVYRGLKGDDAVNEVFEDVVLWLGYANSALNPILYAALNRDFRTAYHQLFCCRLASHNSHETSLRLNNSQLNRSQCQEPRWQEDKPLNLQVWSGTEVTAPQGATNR

For `C/N=C(\S)NCCSCc1[nH]cnc1C` [METIAMIDE], the EC50 in assay [1] is 1.15 µM.
`COc1cc(C)c2ccc(=O)n(CCN(C)C)c2n1`: the concentration for a half-maximal effect (EC50) in assay [1] was 26.8 µM. Further, the inhibition in vivo at 20 mg/kg in assay [2] was found to be 27%. The inhibition result in assay [3] was “inactive”.
In the case of `Cc1cc(C)c2ccc(=O)n(CCN(C)C)c2n1`, in assay [1], the concentration for a half-maximal effect (EC50) was 16 µM. Moreover, the Ratio in assay [4] worked out at 0.18. Moreover, the inhibition in vivo at 20 mg/kg in assay [2] is 40%. Also, the inhibition result in assay [3] was “inactive”.
As to `Cc1cc(C)c2ccc(=O)n(CCN(C3CCCCC3)C3CCCCC3)c2n1`, in assay [5], the inhibition is under 30%. Besides, the inhibition in vivo at 20 mg/kg in assay [2] was under 25%. Besides, the inhibition result in assay [3] was “inactive”.
For `Cc1nc2c(ccc(=O)n2CCN(C)C)c(C)c1C`, the 50% effective concentration (EC50) in assay [1] was 48.2 µM. Further, the inhibition in vivo at 20 mg/kg in assay [2] was determined as 61%. The inhibition result in assay [3] is “inactive”.
For `Cc1cc(C)c2ccc(=O)n(CC(C)(C)N(C)C)c2n1`, in that order: 38 µM, 38% and “inactive”.
On to `Cc1cc(C)c2ccc(=O)n(CC[N+](C)(C)C)c2n1`, for which the inhibition in assay [5] was under 30%. Further, the inhibition in vivo at 20 mg/kg in assay [2] is under 25%. Further, the inhibition entry in assay [3] is “inactive”.
As for `Cc1cc(C)c2c(n1)N(CCN(C)C)C(=O)CC2`, in assay [1], the concentration giving a half-maximal response (EC50) was 19.4 µM. Also, the Ratio in assay [4] amounted to 0.013. In addition, the inhibition in vivo at 20 mg/kg in assay [2] was under 25%. For the same compound, in assay [3], the inhibition result is “inactive”.
With `CCc1ccc2ccc(=O)n(CCN(C)C)c2n1`, the concentration giving a half-maximal response (EC50) in assay [1] was 3.22 µM. The inhibition in vivo at 20 mg/kg in assay [2] is under 25%. In addition, the inhibition entry in assay [3] was “inactive”.
For `Cc1cc(C)c2ccc(=O)n(CCN3CCCCC3)c2n1`, in assay [1], the EC50 was 10.7 µM. Also, in assay [2], the inhibition in vivo at 20 mg/kg amounted to 40%. For the same compound, in assay [3], the inhibition entry is “inactive”.
Consider `Cc1cc(C)c2c(n1)N(CCN(C)C)CCC2`, for which the half-maximal effective concentration (EC50) in assay [1] was 4.33 µM. Besides, the inhibition result in assay [6] and in assay [3] was “inactive” in each case.
Take `CC(C)N(CCn1c(=O)ccc2cccnc21)C(C)C`: the 50% effective concentration (EC50) in assay [1] is 76.5 µM. In addition, the inhibition in vivo at 20 mg/kg in assay [2] worked out at 51%. In assay [3], the inhibition entry was “inactive”.
Turning to `Cc1cc(C)c2ccc(=O)n(CCCCN(C)C)c2n1`, in assay [5], the inhibition is under 30%. In assay [2], the inhibition in vivo at 20 mg/kg was under 25%. Moreover, the inhibition result in assay [3] was “inactive”.
For `CNCCn1c(=O)ccc2c(C)cc(C)nc21`, the concentration giving a half-maximal response (EC50) in assay [1] is 91.2 µM. In assay [2], the inhibition in vivo at 20 mg/kg is under 25%. In addition, the inhibition entry in assay [3] is “inactive”.
As to `CN(C)CCn1c(=O)ccc2cccnc21`, in assay [5], the inhibition was under 30%. Besides, the Ratio in assay [4] turned out to be 0.54. For the same compound, the inhibition in vivo at 20 mg/kg in assay [2] is 59%. In assay [3], the inhibition result is “inactive”.
On to `Cc1cc(C)c2ccc(=O)n(CCN3C(C)(C)CCCC3(C)C)c2n1`, for which the inhibition in assay [5] is under 30%. Moreover, in assay [2], the inhibition in vivo at 20 mg/kg is under 25%. Moreover, the inhibition result in assay [3] was “inactive”.
For `Cc1cc(C)c2ccc(=O)n(CCCN(C)C)c2n1`, in that order: under 30%, 31% and “inactive”.
In the case of `Cc1cc(C)c2ccc(=S)n(CCN(C)C)c2n1`, the 50% effective concentration (EC50) in assay [1] was 14 µM. Further, the inhibition in vivo at 20 mg/kg in assay [2] amounted to 41%. Besides, the inhibition entry in assay [3] is “inactive”.
As for `Cc1ccc2ccc(=O)n(CCN(C)C)c2n1`, the EC50 in assay [1] is 9.43 µM. Also, the inhibition in vivo at 20 mg/kg in assay [2] is under 25%. In addition, the inhibition entry in assay [3] was “inactive”.
Take `Cc1cc(C(F)(F)F)nc2c1ccc(=O)n2CCN(C)C`: the EC50 in assay [1] was 5.35 µM. Moreover, in assay [2], the inhibition in vivo at 20 mg/kg turned out to be 34%. The inhibition entry in assay [3] is “inactive”.
Take `CCn1c(=O)ccc2c(C)cc(C)nc21`: the inhibition in assay [5] is under 30%. Besides, the inhibition in vivo at 20 mg/kg in assay [2] was under 25%. Moreover, in assay [3], the inhibition entry is “inactive”.
As to `CN(C)CCn1c(=O)ccc2c(C(F)(F)F)cc(C(F)(F)F)nc21`, the inhibition in assay [5] was under 30%. The inhibition in vivo at 20 mg/kg in assay [2] worked out at 32%. Besides, in assay [3], the inhibition entry is “inactive”.
In the case of `Cc1cc(C)c2ccc(=O)n(CCN)c2n1`, the EC50 in assay [1] is 156 µM. Also, the inhibition in vivo at 20 mg/kg in assay [2] is under 25%. Also, in assay [3], the inhibition entry is “inactive”.
Consider `Cc1ccnc2c1ccc(=O)n2CCN(C)C`, for which, in assay [5], the inhibition is under 30%. Besides, the inhibition in vivo at 20 mg/kg in assay [2] was determined as 58%. Further, in assay [3], the inhibition entry was “inactive”.
For `Cc1cc(C(F)(F)F)c2ccc(=O)n(CCN(C)C)c2n1`, in that order: under 30%, 52% and “inactive”.
For the compound `Cc1cc(C)c2ccc(=O)n(CCN(C(C)C)C(C)C)c2n1`, in assay [1], the 50% effective concentration (EC50) is 4.78 µM. Moreover, in assay [4], the Ratio was found to be 0.011. Besides, the inhibition in vivo at 20 mg/kg in assay [2] came to 57%. Moreover, the inhibition entry in assay [3] is “inactive”.
Turning to `CC(C)c1ccc2ccc(=O)n(CCN(C)C)c2n1`, the EC50 in assay [1] is 2.31 µM. Moreover, the inhibition in vivo at 20 mg/kg in assay [2] was under 25%. In addition, the inhibition entry in assay [3] was “inactive”.
Take `CCCCN(CCCC)CCn1c(=O)ccc2c(C)cc(C)nc21`: the EC50 in assay [1] was 5.46 µM. The inhibition in vivo at 20 mg/kg in assay [2] was 33%. Also, the inhibition entry in assay [3] was “inactive”.
Turning to `Cc1cnc2c(ccc(=O)n2CCN(C)C)c1`, the inhibition in assay [5] is under 30%. Moreover, in assay [2], the inhibition in vivo at 20 mg/kg came to 58%. Further, the inhibition entry in assay [3] is “inactive”.
Take `CC(C)Cc1ccc2ccc(=O)n(CCN(C)C)c2n1`: the EC50 in assay [1] was 0.585 µM. Besides, the Ratio in assay [4] amounted to 0.21. Also, the inhibition in vivo at 20 mg/kg in assay [2] was under 25%. Also, in assay [3], the inhibition entry was “inactive”.
Take `CN(C)CCn1c(=O)ccc2ccccc21`: the inhibition in assay [5] is under 30%. In addition, the inhibition in vivo at 20 mg/kg in assay [2] is under 25%. For the same compound, in assay [3], the inhibition result was “inactive”.
`CCN(CC)CCn1c(=O)ccc2c(C)cc(C)nc21`: in assay [1], the concentration giving a half-maximal response (EC50) is 4.1 µM. Moreover, the inhibition in vivo at 20 mg/kg in assay [2] is under 25%. Further, the inhibition entry in assay [3] was “inactive”.
Turning to `Cc1cc(Cl)nc2c1ccc(=O)n2CCN(C)C`, the 50% effective concentration (EC50) in assay [1] is 34.7 µM. Further, the inhibition in vivo at 20 mg/kg in assay [2] was under 25%. The inhibition result in assay [3] is “inactive”.
For `CCc1cc(CC)c2ccc(=O)n(CCN(C)C)c2n1`, in that order: 19 µM, under 25% and “inactive”.
Turning to `CNC(=S)NCCSCc1[nH]cnc1C` [METIAMIDE], in assay [4], the Ratio worked out at 0.003. For the same compound, the results for the inhibition in vivo at 20 mg/kg in assay [2] and in assay [7] were 76% and 46%, respectively.
